Data taken from ChEMBL document CHEMBL1134554, “Design, synthesis, and structure-activity relationships of macrocyclic hydroxamic acids that inhibit tumor necrosis factor alpha release in vitro and in vivo” (J Med Chem, 2001).
Blank lines part the entries; values can stand above or below the compound they belong to.

Key:
[1] = target: Matrix metalloproteinase-14 (Homo sapiens, UniProt P50281); assay: Inhibition of matrix metalloprotease-14
[2] = target: Disintegrin and metalloproteinase domain-containing protein 17 (Sus scrofa, UniProt O77636)
Sequence of Disintegrin and metalloproteinase domain-containing protein 17 (Sus scrofa, UniProt O77636) (O77636 whole entry, the tested form may be a part): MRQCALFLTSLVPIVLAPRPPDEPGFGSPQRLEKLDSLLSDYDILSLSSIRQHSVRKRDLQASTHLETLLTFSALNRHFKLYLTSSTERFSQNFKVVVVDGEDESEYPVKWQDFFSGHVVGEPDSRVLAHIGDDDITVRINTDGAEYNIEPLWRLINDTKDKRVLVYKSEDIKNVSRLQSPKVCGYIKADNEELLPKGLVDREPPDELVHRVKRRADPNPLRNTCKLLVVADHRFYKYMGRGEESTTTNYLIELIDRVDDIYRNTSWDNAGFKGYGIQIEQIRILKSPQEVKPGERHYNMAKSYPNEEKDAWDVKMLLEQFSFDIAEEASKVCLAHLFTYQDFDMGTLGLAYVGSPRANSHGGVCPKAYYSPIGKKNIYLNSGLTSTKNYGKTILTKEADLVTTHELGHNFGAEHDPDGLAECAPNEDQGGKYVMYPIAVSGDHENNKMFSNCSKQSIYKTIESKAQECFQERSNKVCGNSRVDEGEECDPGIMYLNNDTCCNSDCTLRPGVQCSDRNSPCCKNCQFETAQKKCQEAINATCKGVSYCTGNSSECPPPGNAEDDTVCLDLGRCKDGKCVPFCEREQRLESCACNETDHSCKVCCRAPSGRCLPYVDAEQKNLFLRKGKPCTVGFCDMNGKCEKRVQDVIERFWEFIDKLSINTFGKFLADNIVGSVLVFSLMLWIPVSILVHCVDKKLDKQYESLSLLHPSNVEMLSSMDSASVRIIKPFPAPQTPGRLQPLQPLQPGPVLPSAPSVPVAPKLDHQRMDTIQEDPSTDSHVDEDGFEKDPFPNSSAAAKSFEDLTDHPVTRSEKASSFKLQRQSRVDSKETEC

[3] = target: T1, Interstitial collagenase (Homo sapiens, UniProt P03956); assay: In vitro inhibition of human MMP-1.
T1 sequence (P03956 whole entry): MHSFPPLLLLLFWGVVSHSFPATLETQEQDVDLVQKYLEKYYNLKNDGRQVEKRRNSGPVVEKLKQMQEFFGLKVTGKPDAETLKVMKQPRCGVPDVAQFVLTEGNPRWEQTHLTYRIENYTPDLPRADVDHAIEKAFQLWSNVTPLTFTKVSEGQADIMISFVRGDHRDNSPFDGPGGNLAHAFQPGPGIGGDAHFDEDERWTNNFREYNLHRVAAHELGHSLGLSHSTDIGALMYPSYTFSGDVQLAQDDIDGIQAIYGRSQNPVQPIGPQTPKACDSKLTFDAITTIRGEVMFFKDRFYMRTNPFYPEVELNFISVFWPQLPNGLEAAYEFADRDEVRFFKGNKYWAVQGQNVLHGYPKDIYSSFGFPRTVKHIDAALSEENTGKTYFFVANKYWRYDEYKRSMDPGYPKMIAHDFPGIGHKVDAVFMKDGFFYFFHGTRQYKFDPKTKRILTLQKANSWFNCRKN

[4] = Pharmacokinetic data in Beagle dogs at 0.74 mg/kg intravenous dose.; format: ADME, organism-based, Canis lupus familiaris; design: dose 0.74 mg/kg, route intravenous; conditions: dog, in vivo
Method in brief: (§1)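 Male beagle dogs (~10 kg), two per compound, dosed iv in 10% ethanol solution. Blood sampled before dosing and at 1, 2, 4, 6, 8, 12 and 24 h after. Plasma levels measured by LC/MS/MS after solid-phase extraction (detection limit 10 nM). Parameters reported as mean.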

[5] = target: Collagenase 3 (Homo sapiens, UniProt P45452)
[6] = target: Neutrophil collagenase (Homo sapiens, UniProt P22894); assay: Inhibition of matrix metalloprotease-8
Sequence of Neutrophil collagenase (P22894 whole entry): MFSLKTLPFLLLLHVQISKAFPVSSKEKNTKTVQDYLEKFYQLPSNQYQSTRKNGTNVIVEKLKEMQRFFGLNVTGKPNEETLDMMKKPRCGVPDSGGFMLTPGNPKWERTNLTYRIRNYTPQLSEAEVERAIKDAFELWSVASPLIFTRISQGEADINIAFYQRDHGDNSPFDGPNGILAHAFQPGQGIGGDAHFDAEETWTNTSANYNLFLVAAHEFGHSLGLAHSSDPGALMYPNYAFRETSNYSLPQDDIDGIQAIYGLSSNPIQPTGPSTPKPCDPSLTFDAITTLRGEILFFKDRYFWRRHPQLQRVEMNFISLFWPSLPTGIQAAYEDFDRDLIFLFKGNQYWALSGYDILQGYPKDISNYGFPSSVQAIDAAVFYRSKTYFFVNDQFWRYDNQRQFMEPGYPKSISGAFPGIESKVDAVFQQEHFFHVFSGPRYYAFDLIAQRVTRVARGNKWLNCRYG

[7] = target: T2, Matrilysin (Homo sapiens, UniProt P09237); assay: Inhibition of matrix metalloprotease-7
T2 sequence (P09237 whole entry): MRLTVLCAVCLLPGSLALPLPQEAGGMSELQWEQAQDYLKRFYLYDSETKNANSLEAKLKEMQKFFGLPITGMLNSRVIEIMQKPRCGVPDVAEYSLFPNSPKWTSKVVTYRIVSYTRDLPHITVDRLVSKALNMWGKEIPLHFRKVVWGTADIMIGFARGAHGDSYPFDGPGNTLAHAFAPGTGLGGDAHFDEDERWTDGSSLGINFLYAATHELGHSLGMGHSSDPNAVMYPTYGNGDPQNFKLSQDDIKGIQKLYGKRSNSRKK

[8] = target: Matrix metalloproteinase-15 (Homo sapiens, UniProt P51511); assay: Inhibition of matrix metalloprotease-15
Sequence of Matrix metalloproteinase-15 (P51511 whole entry): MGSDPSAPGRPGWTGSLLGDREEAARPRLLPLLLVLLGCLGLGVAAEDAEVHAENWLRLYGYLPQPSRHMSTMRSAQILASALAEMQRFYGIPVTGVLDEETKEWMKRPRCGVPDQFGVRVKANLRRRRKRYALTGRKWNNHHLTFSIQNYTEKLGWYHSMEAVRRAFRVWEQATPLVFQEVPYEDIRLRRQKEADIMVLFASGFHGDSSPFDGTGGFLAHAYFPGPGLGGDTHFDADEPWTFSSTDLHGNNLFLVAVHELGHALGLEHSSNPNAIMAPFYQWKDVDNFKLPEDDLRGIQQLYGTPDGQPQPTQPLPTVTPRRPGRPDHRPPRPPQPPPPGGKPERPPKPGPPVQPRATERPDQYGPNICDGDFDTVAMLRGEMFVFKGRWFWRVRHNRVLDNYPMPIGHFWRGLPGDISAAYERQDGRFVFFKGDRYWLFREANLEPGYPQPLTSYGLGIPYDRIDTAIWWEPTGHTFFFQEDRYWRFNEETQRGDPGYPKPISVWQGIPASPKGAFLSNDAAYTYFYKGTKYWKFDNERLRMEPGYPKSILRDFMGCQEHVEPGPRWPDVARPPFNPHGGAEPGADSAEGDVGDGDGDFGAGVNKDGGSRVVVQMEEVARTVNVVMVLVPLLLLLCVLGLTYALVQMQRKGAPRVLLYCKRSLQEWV

[9] = target: Matrix metalloproteinase-16 (Homo sapiens, UniProt P51512); assay: Inhibition of matrix metalloprotease-16
Sequence of Matrix metalloproteinase-16 (P51512 whole entry): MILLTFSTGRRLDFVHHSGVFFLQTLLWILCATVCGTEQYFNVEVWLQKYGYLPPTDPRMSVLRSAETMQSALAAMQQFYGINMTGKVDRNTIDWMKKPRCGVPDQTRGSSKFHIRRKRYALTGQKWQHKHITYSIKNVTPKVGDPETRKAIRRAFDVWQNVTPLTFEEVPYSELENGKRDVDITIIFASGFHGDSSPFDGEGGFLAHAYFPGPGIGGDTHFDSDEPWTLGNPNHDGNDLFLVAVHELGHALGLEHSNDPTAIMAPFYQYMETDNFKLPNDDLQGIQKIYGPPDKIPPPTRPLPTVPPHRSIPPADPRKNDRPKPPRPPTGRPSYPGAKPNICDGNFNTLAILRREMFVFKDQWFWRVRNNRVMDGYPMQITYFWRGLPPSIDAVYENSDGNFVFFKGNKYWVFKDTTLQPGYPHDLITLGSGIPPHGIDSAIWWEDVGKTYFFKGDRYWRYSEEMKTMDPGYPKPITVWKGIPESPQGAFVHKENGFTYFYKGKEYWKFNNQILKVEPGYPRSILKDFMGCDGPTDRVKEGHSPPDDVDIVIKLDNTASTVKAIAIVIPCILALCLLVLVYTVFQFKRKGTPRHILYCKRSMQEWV

[10] = target: Stromelysin-1 (Homo sapiens, UniProt P08254); assay: Inhibition of human MMP-3.
Sequence of Stromelysin-1 (P08254 whole entry): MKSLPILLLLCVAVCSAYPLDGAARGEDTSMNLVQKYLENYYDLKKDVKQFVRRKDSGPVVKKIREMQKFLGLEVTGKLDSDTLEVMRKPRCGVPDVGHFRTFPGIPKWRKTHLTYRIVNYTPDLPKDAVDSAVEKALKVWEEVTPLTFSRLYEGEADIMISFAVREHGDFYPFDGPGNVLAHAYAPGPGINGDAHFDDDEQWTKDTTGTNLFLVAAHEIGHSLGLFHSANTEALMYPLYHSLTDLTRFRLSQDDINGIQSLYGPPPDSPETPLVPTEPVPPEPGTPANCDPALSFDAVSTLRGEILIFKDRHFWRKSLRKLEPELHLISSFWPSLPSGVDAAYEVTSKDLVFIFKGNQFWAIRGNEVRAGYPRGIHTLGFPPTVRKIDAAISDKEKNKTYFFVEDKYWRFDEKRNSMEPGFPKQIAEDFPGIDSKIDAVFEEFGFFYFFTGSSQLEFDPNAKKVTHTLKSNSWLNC

[11] = target: 72 kDa type IV collagenase (Homo sapiens, UniProt P08253)
[12] = Pharmacokinetic data in Beagle dogs at 0.863 mg/kg oral dose.; format: ADME, organism-based, Canis lupus familiaris; design: dose 0.863 mg/kg, route oral; conditions: dog, in vivo
Method in brief: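 Two male beagle dogs (~10 kg) given 0.863 mg/kg orally as a 0.5% methocell suspension. Blood sampled before dosing and at 1, 2, 4, 6, 8, 12 and 24 h after. Plasma levels measured by LC/MS/MS after solid-phase extraction (detection limit 10 nM). Parameters reported as mean.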

[13] = target: Matrix metalloproteinase-9 (Homo sapiens, UniProt P14780); assay: In vitro inhibition of human MMP-9.
Sequence of Matrix metalloproteinase-9 (P14780 whole entry): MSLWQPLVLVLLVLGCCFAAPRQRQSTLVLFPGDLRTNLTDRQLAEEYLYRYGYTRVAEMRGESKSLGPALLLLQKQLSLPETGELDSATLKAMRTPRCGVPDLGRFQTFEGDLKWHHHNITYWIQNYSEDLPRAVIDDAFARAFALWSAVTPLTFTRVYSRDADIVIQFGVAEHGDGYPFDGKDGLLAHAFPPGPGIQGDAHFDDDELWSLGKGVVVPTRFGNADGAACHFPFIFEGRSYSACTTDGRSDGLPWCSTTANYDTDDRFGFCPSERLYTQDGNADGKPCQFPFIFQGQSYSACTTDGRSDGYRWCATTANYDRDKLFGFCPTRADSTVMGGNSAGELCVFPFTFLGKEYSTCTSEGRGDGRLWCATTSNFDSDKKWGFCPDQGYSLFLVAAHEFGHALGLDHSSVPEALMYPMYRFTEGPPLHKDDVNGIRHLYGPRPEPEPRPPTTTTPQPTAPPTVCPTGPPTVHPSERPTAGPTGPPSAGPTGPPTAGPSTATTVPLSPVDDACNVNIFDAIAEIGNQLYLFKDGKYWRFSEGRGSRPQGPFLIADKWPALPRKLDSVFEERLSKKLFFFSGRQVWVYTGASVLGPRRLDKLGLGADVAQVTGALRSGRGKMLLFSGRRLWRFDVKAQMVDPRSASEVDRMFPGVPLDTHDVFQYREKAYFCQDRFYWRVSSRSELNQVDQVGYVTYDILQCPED

[14] = Pharmacokinetic data in Beagle dogs at 0.74 mg/kg i.v. dose and 0.863 mg/kg p.o. dose; format: ADME, organism-based, Canis lupus familiaris; conditions: dog, in vivo, po
Method in brief: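 Male beagle dogs: iv 0.74 mg/kg in 10% ethanol (n=2), oral 0.863 mg/kg in 0.5% methocell suspension (n=2). Blood sampled to 24 h post-dose. Plasma analysed by LC/MS/MS after solid-phase extraction (detection limit 10 nM). Mean parameters given.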

[15] = target: Disintegrin and metalloproteinase domain-containing protein 17 (Homo sapiens, UniProt P78536)
Sequence of Disintegrin and metalloproteinase domain-containing protein 17 (Homo sapiens, UniProt P78536) (P78536 whole entry, the tested form may be a part): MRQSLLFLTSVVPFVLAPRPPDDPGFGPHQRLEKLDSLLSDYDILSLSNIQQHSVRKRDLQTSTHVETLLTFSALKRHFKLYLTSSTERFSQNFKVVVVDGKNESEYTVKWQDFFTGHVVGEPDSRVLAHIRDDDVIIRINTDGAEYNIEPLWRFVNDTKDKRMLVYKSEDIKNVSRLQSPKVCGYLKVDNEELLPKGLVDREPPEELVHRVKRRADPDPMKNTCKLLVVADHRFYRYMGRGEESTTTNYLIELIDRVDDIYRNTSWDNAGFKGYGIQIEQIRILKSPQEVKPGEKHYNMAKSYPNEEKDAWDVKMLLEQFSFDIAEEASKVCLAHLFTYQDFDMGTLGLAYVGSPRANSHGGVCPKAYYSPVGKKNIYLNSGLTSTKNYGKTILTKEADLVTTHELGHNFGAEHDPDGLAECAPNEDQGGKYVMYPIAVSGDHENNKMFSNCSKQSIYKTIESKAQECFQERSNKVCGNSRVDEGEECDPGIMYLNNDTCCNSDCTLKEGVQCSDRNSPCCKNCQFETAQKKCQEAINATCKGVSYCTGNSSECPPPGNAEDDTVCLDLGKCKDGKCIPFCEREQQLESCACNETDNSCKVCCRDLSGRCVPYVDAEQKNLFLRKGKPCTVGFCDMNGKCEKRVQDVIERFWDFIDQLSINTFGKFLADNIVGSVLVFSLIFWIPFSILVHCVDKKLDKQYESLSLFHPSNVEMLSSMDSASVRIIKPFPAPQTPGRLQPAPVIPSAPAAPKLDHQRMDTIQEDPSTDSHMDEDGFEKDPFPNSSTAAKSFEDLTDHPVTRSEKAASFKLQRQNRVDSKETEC

[16] = Maximal plasma concentration in Beagle dogs after 0.74 mg/kg intravenous dose.; format: ADME, organism-based, Canis lupus familiaris; design: dose 0.74 mg/kg, route intravenous; conditions: dog, in vivo; method in brief: as §1
[17] = system: Mus musculus; assay: Compound at an oral dose of 100 mg/Kg was tested for the inhibition of LPS-stimulated TNF-alpha release in mouse; format: functional
Method in brief: (§2)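 Mice dosed orally at time zero, then immediately given ip D-galactosamine 20 mg plus LPS 10 μg. One hour later, animals anesthetized and bled by cardiac puncture. Plasma TNF-α quantified by mouse-specific ELISA.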

[18] = Pharmacokinetic data in Beagle dogs at 0.5 mg/kg i.v. dose and 2.0 mg/kg p.o. dose; format: ADME, organism-based, Canis lupus familiaris; conditions: dog, in vivo, po
[19] = Pharmacokinetic data in Beagle dogs at 2.0 mg/kg oral dose.; format: ADME, organism-based, Canis lupus familiaris; design: dose 2 mg/kg, route oral; conditions: dog, in vivo
[20] = Maximal plasma concentration in Beagle dogs after 0.5 mg/kg intravenous dose.; format: ADME, organism-based, Canis lupus familiaris; design: dose 0.5 mg/kg, route intravenous; conditions: dog; method in brief: as §1
[21] = Pharmacokinetic data in Beagle dogs at 2.0 mg/kg oral dose; format: ADME, organism-based, Canis lupus familiaris; design: dose 2 mg/kg, route oral; conditions: dog, in vivo
[22] = Pharmacokinetic data in Beagle dogs at 0.5 mg/kg intravenous dose.; format: ADME, organism-based, Canis lupus familiaris; design: dose 0.5 mg/kg, route intravenous; conditions: dog, in vivo; method in brief: as §1
[23] = system: Mus musculus; assay: Compound at an oral dose of 30 mg/Kg was tested for the inhibition of LPS-stimulated TNF-alpha release in mouse; format: functional; method in brief: as §2

Compound: CNC(=O)CNC(=O)[C@@H]1Cc2ccc(cc2)OCCC[C@H](C(=O)NO)[C@@H](CC(C)C)C(=O)N1
Ki [1]: 94 nM
Ki [2]: 12 nM
Ki [3]: 3 nM
AUC [4]: 2613 ng·h/mL
T1/2 [4]: 0.81 h
T max [4]: 0.88 h
clearance [4]: 7 mL/min/kg
Vd ([4]; read-out: Vss): 0.7 L/kg
Ki [5]: 0.45 nM
Ki [6]: 0.5 nM
Ki [7]: 0.8 nM
Ki [8]: 20 nM
Ki [9]: 35 nM
Ki [10]: 14 nM
Ki [11]: 1.1 nM
AUC [12]: 342 ng·h/mL
half-life [12]: 1.29 h
Ki [13]: 0.9 nM
bioavailability [14]: 11%
IC50 [15]: 220 nM
Cmax [16]: 121 ng/mL

IC50 [15]: 2500 nM
Compound: CCCCCC[C@H]1C(=O)N[C@H](C(=O)NC)Cc2ccc(cc2)OCCC[C@@H]1C(=O)NO
inhibition in vivo at 100 mg/kg [17]: 26%

bioavailability [18]: 23%
Ki [1]: 140 nM
Ki [3]: 13 nM
AUC [19]: 1910 ng·h/mL
Ki [7]: 1.5 nM
Cmax [20]: 667 ng/mL
Ki [8]: 71 nM
Ki [9]: 107 nM
Ki [10]: 7.8 nM
half-life [21]: 2.2 h
Ki [13]: 1.2 nM
AUC [22]: 2080 ng·h/mL
Tmax [22]: 1.25 h
clearance [22]: 4.83 mL/min/kg
half-life [22]: 1 h
Vd ([22]; read-out: Vss): 0.33 L/kg
Compound: CC(C)C[C@H]1C(=O)N[C@H](C(=O)NCC(=O)N2CCOCC2)CCCCNC(=O)OCCC[C@@H]1C(=O)NO

IC50 [15]: 200 nM
Compound: CC(C)C[C@H]1C(=O)N[C@H](C(=O)NCC(=O)NC(C)(C)C)Cc2ccc(cc2)OCCC[C@@H]1C(=O)NO
inhibition in vivo at 30 mg/kg [23]: 21%
